Assay outcomes as filed in PubChem.
TRPC4 PAM = TRPC4 (mouse) allosteric potentiation; HEK293 TRPC4beta/mu-opioid, DAMGO EC20, Fluo-4 Ca2+ flux; stronger effect = higher value; B-score at 10 µM; 310,000 tested, 0.42% active; AID 2227;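 active means B-score of calcium response area above 5 SD of library B-scores, with initial fluorescence ratio within 5 SD of library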;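 further: B-score of integrated fluorescence ratio over time as area under calcium response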
Target sequence (Q9QUQ5 whole entry, looked up): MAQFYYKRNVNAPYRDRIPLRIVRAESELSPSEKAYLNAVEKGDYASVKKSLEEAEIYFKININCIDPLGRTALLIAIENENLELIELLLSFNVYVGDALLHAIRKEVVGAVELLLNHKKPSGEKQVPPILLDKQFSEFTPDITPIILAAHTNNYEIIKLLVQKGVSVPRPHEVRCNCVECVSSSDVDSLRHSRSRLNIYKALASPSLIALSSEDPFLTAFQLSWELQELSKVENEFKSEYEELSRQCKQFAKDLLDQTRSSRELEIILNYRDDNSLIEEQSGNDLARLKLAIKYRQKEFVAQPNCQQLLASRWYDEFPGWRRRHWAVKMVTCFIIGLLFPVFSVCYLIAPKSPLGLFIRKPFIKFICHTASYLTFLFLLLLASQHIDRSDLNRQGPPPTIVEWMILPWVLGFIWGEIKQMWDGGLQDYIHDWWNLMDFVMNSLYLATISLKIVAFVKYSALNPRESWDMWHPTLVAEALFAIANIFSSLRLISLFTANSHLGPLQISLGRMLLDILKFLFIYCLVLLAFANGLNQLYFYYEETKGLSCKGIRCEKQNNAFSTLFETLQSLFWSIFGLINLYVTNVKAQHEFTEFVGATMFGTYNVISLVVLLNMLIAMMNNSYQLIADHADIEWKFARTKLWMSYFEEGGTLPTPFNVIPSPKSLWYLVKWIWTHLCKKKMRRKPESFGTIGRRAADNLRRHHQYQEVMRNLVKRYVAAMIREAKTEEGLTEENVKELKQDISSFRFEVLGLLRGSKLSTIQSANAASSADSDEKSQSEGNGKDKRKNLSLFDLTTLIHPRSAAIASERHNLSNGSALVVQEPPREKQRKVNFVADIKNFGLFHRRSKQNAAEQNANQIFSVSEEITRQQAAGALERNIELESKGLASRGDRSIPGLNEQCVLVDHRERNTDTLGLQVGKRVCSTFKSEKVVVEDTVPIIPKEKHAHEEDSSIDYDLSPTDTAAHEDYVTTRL
TRPC6 inhibitor = mouse TRPC6 channel inhibition. Q61143. HEK293-TRPC6, membrane potential dye, ACh-evoked depolarization; stronger effect = lower value. B-score at 10 µM. 310,000 tested, 1.1% active. AID 2553;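 active means B-score under library mean minus 3 SD, initial fluorescence not abnormally high, positive integrated signal ratio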;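 further: B-score derived from integrated fluorescence ratio over the kinetic read; more negative B-score means stronger inhibition of depolarization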
Platelet DG rel = modulates dense granule release in human platelets | human platelet-rich plasma, SFLLRN dense granule ATP release, luminescence | inhibition, %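 (compounds screened at 7.5 µM in platelet-rich plasma)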 | 300,000 tested, 0.22% active | AID 1663;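 active means mean replicate score, as percent of positive control, at or above 50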
TRPC4 act = activators of mouse TRPC4 channel. Q9QUQ5. HEK293 TRPC4beta/mu-opioid, Fluo4 calcium fluorescence; stronger effect = higher value. B-score at 10 µM. 310,000 tested, 0.49% active. AID 2237;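 active means B-score above 5 SD of library B-scores, and initial fluorescence ratio not above library mean plus 5 SD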;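 further: positive B-score marks a calcium rise read as TRPC4 activation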
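Material: HEK293 stable line with TRPC4beta plus mu-opioid receptor; technique: Fluo4 calcium-sensitive dye fluorescence, kinetic, 1 Hz baseline; timing: Fluo4 dye loading 45 min at room temperature, 110 s recording; controls: assay buffer as low control, maximal DAMGO as high control; read-out: integrated baseline-normalised fluorescence ratio, converted to per-well B score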
TRPC6 activator = mouse TRPC6 channel activation; Q61143; HEK293-TRPC6 membrane potential dye fluorescence; stronger effect = higher value; B-score at 10 µM; 310,000 tested, 0.13% active; AID 2550;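 active means B-score of the integrated fluorescence ratio above library mean plus 3 SD, and starting fluorescence ratio within library mean plus 5 SD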;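 further: higher score means more depolarization so channel activation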
TRPC4 block = inhibitors of mouse TRPC4 channel | HEK293 TRPC4beta/mu-opioid, DAMGO-evoked Fluo4 calcium flux; stronger effect = lower value | 300,000 tested, 0.39% active | Q9QUQ5 | B-score at 10 µM;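 active means B-score over 3 SD under the library average, no early fluorescence shift, positive overall ratio signal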
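material = TRPC4beta/mu-opioid receptor HEK293 cell line | probe or stimulus = sequential submaximal and maximal DAMGO stimulation | compound dosing = one concentration per compound | measured by = Fluo4 Ca2+ flux fluorescence | evaluation = integrated fluorescence ratio relative to baseline, converted to per-well B score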
TRPC4 sel inh 2 = second check of whether TRPC6 inhibitors also affect mouse TRPC4; AID 2776; HEK293 TRPC4/MOR, membrane potential dye fluorescence; channel activated by saturating DAMGO dose; inhibition, % at 10 µM; 920 tested, 42% active; shares compounds with TRPC6 inhibitor;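 active means compounds whose fluorescence signal differed from control wells by over 3 SD, either direction, in both duplicate plates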
TRPC4 spec = mouse TRPC4 off-target activity of TRPC6 inhibitors; HEK293 TRPC4/mu-opioid, membrane potential fluorescence; 920 tested, 61% active; shares compounds with TRPC6 inhibitor; activity change, negative = inhibition, % at 10 µM; AID 2777;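 active means rise or fall in signal beyond 3 SD of buffer-only wells in both replicate plates, either sign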;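 further: integrated kinetic ratio of fluorescence range over baseline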
HEK293 MPD ctr 2-1 = second check of TRPC6 inhibitor effects in parental HEK293 cells; AID 2779; shares compounds with TRPC6 inhibitor; signal change vs control, % at 10 µM; 920 tested, 31% active; parental HEK293 membrane potential dye fluorescence; maximal acetylcholine challenge after compound addition;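 active means membrane potential signal moving either way by over 3 SD of the maximum-effect control, in both duplicate plates, meaning non-specific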
HEK293 MPD ctr-1 = checks TRPC6 inhibitor effects in parental HEK293 cells; shares compounds with TRPC6 inhibitor; parental HEK293 membrane potential dye fluorescence; membrane potential signal change, % at 10 µM; 920 tested, 60% active; AID 2780;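 active means membrane potential signal shifting up or down by more than 3 SD of buffer-only wells, on both duplicate plates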
HEK293 MPD ctr-2 = counter-screen for TRPC6 modulators: effect in parental HEK293 cells. membrane potential signal change, % at 10 µM. membrane potential dye fluorescence. shares compounds with TRPC6 inhibitor. AID 488924. 2,400 tested, 51% active;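 active means membrane potential signal moves up or down beyond 5 SD from buffer-only wells, on both duplicate plates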
HEK293 MPD ctr 2-2 = second check of TRPC6 modulator effects in parental HEK293 cells; shares compounds with TRPC6 inhibitor; membrane potential dye fluorescence; after compound, maximal acetylcholine stimulation; inhibition, % at 10 µM; 2,400 tested, 14% active; AID 488926;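 active means membrane potential signal drops by more than 5 SD from the mean control signal, in both duplicate plates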;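 further: plate controls were acetylcholine ECmax control wells for no effect and buffer only wells for full effect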
TRPC4 ctr mod = tests whether TRPC6 modulators also affect mouse TRPC4; shares compounds with TRPC6 inhibitor; percent change from control (negative = decrease, positive = increase), % at 10 µM; 2,400 tested, 69% active; HEK293 TRPC4/mu-opioid, membrane potential fluorescence;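 active means membrane potential signal moved up or down beyond 5 SD of buffer control wells, in both duplicate plates, actives on both sides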;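 further: plate controls were assay buffer wells for no effect and DAMGO maximal-effect wells for full effect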
TRPC4/MOR inh 2 = second selectivity test of TRPC6 modulators against mouse TRPC4; shares compounds with TRPC6 inhibitor; inhibition, % at 10 µM; 2,400 tested, 55% active; HEK293 TRPC4/mu-opioid, membrane potential dye fluorescence; stimulated with maximal-effect DAMGO; AID 488928;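 active means drop in membrane potential signal beyond 5 SD of the control wells in both duplicate plates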;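 further: TRPC4 counter screen for TRPC6 hits run under conditions tuned for TRPC6 not TRPC4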
TRPC6 inh conf = confirmation of mouse TRPC6 inhibitors; shares compounds with TRPC6 inhibitor; HEK293-TRPC6, membrane potential dye, ACh-evoked depolarization; inhibition, % at 10 µM; 3,300 tested, 43% active; AID 488960;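 active means fluorescence ratio falls more than 5 SD below the full-stimulation control mean, in both duplicate runs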;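 further: integrated fluorescence ratio of peak minus minimum over baseline after agonist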
TRPC6 act conf = mouse TRPC6 activator confirmation; shares compounds with TRPC6 inhibitor; HEK293-TRPC6 membrane potential dye fluorescence, FDSS; activation, % at 10 µM; 2,800 tested, 11% active;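 active means ratio signal rise beyond 5 SD above unstimulated control wells' mean, seen in both duplicate runs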;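 further: plate controls were buffer EC0 wells for no effect and acetylcholine ECmax response for full effect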
* = called active by the depositor. An excerpt weighted towards active compounds, which were near 2.5% of everything screened.

Screening CCN(CC)CCSc1nnc2c3cc(C)ccc3n(Cc3ccccc3)c2n1 returned TRPC4 PAM inactive, TRPC6 inhibitor -7.1*, Platelet DG rel -16, TRPC4 act inactive, TRPC6 activator inactive, TRPC4 block inactive, TRPC4 sel inh 2 27%*, TRPC4 spec 14%*, HEK293 MPD ctr 2-1 inactive, HEK293 MPD ctr-1 -213%*, TRPC6 inh conf inactive and TRPC6 act conf inactive.
Screening Oc1ccc(C2C(c3ccccc3)=NN=C(c3ccc(Cl)cc3)N2O)c(O)c1 (stereo unspecified) returned TRPC4 PAM inactive, TRPC6 inhibitor inactive, Platelet DG rel -5, TRPC4 act inactive, TRPC6 activator inactive and TRPC4 block inactive.
For CC1=NN(c2ccccc2)C(=O)/C1=C/C=C/c1ccc(N(C)C)cc1 the results were TRPC4 PAM inactive, TRPC6 inhibitor -12*, Platelet DG rel 15, TRPC4 act inactive, TRPC6 activator inactive, TRPC4 block inactive, TRPC4 sel inh 2 74%*, TRPC4 spec -14%*, HEK293 MPD ctr 2-1 inactive, HEK293 MPD ctr-1 -140%*, TRPC6 inh conf 81%* and TRPC6 act conf inactive.
For O=C1/C(=C\c2cc(Cl)c(O)c(Cl)c2)SC(=S)N1Cc1ccccc1 the results were TRPC4 PAM 35*, TRPC6 inhibitor inactive, Platelet DG rel 3, TRPC4 act 97*, TRPC6 activator 152*, TRPC4 block inactive, HEK293 MPD ctr-2 active, HEK293 MPD ctr 2-2 inactive, TRPC4 ctr mod 538%*, TRPC4/MOR inh 2 inactive, TRPC6 inh conf inactive and TRPC6 act conf 594%*.
Screening Cc1nonc1NC(=O)CSc1ccccn1 returned TRPC4 PAM inactive, TRPC6 inhibitor -5.7*, Platelet DG rel 4, TRPC4 act inactive, TRPC6 activator inactive, TRPC4 block inactive, HEK293 MPD ctr-2 inactive, HEK293 MPD ctr 2-2 inactive, TRPC4 ctr mod inactive, TRPC4/MOR inh 2 inactive, TRPC6 inh conf inactive and TRPC6 act conf inactive.
`CCN(CC)CCn1c(NCc2nc3ccccc3n2Cc2ccccc2)nc2ccccc21` gave TRPC4 PAM inactive, TRPC6 inhibitor -7.1*, Platelet DG rel 0, TRPC4 act inactive, TRPC6 activator inactive, TRPC4 block inactive, TRPC4 sel inh 2 36%*, TRPC4 spec 18%*, HEK293 MPD ctr 2-1 276%*, HEK293 MPD ctr-1 8.3%*, TRPC6 inh conf 53%* and TRPC6 act conf inactive.
For COc1ccc(C2NC(=O)c3ccccc3O2)cc1 (stereo unspecified) the results were TRPC4 PAM inactive, TRPC6 inhibitor inactive, Platelet DG rel -2, TRPC4 act inactive, TRPC6 activator inactive and TRPC4 block inactive.
Cc1cccc(NC(=S)N(CCCN(C)C)Cc2cc3cc4c(cc3[nH]c2=O)OCO4)c1 was read as TRPC4 PAM inactive, TRPC6 inhibitor inactive, Platelet DG rel 1, TRPC4 act inactive, TRPC6 activator inactive and TRPC4 block inactive.
Screening CC1=NOC(=O)/C1=C/c1ccc(N(C)C)cc1 returned TRPC4 PAM inactive, TRPC6 inhibitor inactive, Platelet DG rel 13, TRPC4 act inactive, TRPC6 activator inactive and TRPC4 block inactive.
Cc1cc(C)c(C)c(S(=O)(=O)N2CCC(C(=O)NCC(c3ccccc3)N(C)C)CC2)c1C (stereo unspecified) was read as TRPC4 PAM inactive, TRPC6 inhibitor inactive, Platelet DG rel 2, TRPC4 act inactive, TRPC6 activator inactive and TRPC4 block inactive.
`N#Cc1c(NCCN)nc(-c2ccco2)c2c1CCCC2` gave TRPC4 PAM inactive, TRPC6 inhibitor -8.6*, Platelet DG rel 15, TRPC4 act inactive, TRPC6 activator inactive, TRPC4 block inactive, HEK293 MPD ctr-2 -258%*, HEK293 MPD ctr 2-2 89%*, TRPC4 ctr mod -46%*, TRPC4/MOR inh 2 75%*, TRPC6 inh conf 76%* and TRPC6 act conf inactive.
Cc1ccccc1C1CCCN(Cc2nc(CC3CC3)no2)C1 (stereo unspecified) was read as TRPC4 PAM inactive, TRPC6 inhibitor inactive, Platelet DG rel 0, TRPC4 act inactive, TRPC6 activator inactive and TRPC4 block inactive.
O=C(CCc1ccccc1)NC1CCCc2ccccc21 (stereo unspecified) was read as TRPC4 PAM inactive, TRPC6 inhibitor -7.5*, Platelet DG rel 1, TRPC4 act inactive, TRPC6 activator inactive, TRPC4 block inactive, TRPC4 sel inh 2 inactive, TRPC4 spec 6.5%*, HEK293 MPD ctr 2-1 inactive, HEK293 MPD ctr-1 5.4%*, TRPC6 inh conf inactive and TRPC6 act conf inactive.
Screening CN1CCN(C2=C(NS(=O)(=O)c3cccs3)C(=O)c3ccccc3C2=O)CC1 returned TRPC4 PAM inactive, TRPC6 inhibitor inactive, Platelet DG rel 8, TRPC4 act inactive, TRPC6 activator inactive and TRPC4 block inactive.
Screening COc1ccc2[nH]c(=O)c(CN(C(C)=O)C3CCCCC3)cc2c1 returned TRPC4 PAM inactive, TRPC6 inhibitor inactive, Platelet DG rel -8, TRPC4 act inactive, TRPC6 activator inactive and TRPC4 block inactive.
